According to ChEMBL document CHEMBL2440047, “Design, synthesis, and structure-activity relationships of azolylmethylpyrroloquinolines as nonsteroidal aromatase inhibitors” (J Med Chem, 2013):
Active and inactive are the calls of the source. The rule behind the calls is not given here.

Assays:
[1] = Growth inhibition of non-estrogen-sensitive human SEM cells after 72 hrs by MTT assay; type: functional
Procedure, shortened: (§1)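 Cells were seeded at 8x10^3 per well and left 18 h at 37 °C, 5% CO2, then exposed 72 h to compound at several concentrations from 10 mM DMSO stocks (final DMSO ≤0.25%). Jurkat, RS4;11 and SEM were grown in RPMI-1640; H295R in DMEM-F12 with 2% FBS plus insulin-transferrin-selenium. Viability read by MTT.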

Aromatase [2] = molecular target: T1, Aromatase (Homo sapiens, UniProt P11511); assay: Inhibition of aromatase in human H295R cells using [1beta-3H(N)]-androst-4-ene-3,17-dione as substrate at 10 uM after 24 hrs by tritiated water release assay
T1 sequence (P11511 whole entry): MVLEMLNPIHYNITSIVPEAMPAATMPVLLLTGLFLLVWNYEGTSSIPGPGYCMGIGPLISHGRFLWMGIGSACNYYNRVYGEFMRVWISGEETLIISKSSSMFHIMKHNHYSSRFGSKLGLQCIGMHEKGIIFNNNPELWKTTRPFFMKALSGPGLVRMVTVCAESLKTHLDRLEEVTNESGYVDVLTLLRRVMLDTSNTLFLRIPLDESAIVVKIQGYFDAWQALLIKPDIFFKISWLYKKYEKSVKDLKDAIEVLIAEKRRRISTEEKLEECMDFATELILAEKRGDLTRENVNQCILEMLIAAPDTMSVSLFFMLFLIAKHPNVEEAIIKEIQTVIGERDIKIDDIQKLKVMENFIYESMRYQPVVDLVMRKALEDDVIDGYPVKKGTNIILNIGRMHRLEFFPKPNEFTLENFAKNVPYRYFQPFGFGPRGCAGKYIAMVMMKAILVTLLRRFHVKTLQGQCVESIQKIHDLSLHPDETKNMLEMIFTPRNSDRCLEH

Aromatase [3] = molecular target: T1, Aromatase; assay: Inhibition of aromatase (unknown origin) using 7-methoxy-4-trifluoromethylcoumarin as substrate after 30 mins by fluorimetric analysis
Procedure, shortened: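 Recombinant CYP19 from a high-throughput screening kit, with 7-methoxy-4-trifluoromethylcoumarin as substrate. Enzyme/substrate mix was then added for 30 min at 37 °C before stop reagent. Fluorescence read at λex 410 / λem 530 nm. IC50 given as mean ± SEM of three independent experiments run in duplicate.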

Jurkat = assay: Growth inhibition of non-estrogen-sensitive human Jurkat cells after 72 hrs by MTT assay; type: functional; procedure, shortened: as §1
[4] = molecular target: T2, Steroid 17-alpha-hydroxylase/17,20 lyase (Homo sapiens, UniProt P05093); assay: Inhibition of human CYP17 expressed in Escherichia coli using progesterone as substrate NADPH as cofactor
T2 sequence (P05093 whole entry): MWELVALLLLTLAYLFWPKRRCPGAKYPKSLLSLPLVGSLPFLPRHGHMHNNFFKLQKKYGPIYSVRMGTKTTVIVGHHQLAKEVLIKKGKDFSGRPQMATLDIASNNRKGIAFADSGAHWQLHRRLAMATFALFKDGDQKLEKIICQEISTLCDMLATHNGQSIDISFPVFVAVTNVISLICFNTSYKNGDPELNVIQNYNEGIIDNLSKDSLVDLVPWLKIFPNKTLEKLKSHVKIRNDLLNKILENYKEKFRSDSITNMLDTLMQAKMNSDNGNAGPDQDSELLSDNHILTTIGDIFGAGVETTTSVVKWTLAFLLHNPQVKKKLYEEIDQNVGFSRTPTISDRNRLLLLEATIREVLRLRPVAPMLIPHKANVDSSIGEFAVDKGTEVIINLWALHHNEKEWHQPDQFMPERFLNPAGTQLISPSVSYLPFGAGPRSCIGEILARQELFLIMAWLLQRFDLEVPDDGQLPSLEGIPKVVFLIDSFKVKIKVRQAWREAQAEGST
Procedure, shortened: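 Cell-free assay using the 50000g sediment of E. coli coexpressing human CYP17 and cytochrome P450 reductase, with progesterone substrate and NADPH cofactor. IC50 given as mean ± SEM of three independent experiments run in duplicate.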

OVCAR-3 = assay: Growth inhibition of estrogen-sensitive human OVCAR3 cells after 72 hrs by MTT assay; type: functional; conditions: OVCAR-3, 72 h; procedure, shortened: as §1
NCI-H295R = assay: Growth inhibition of estrogen-sensitive human NCI-H295R cells after 72 hrs by MTT assay; type: functional; procedure, shortened: as §1
MCF7 [5] = assay: Growth inhibition of estrogen-sensitive human MCF7 cells after 72 hrs by MTT assay; type: functional; conditions: MCF7, 72 h; procedure, shortened: as §1
Aromatase [6] = molecular target: T1, Aromatase; assay: Activation of aromatase in human H295R cells using [1beta-3H(N)]-androst-4-ene-3,17-dione as substrate at 0.1 uM after 24 hrs by tritiated water release assay
IGROV-1 = assay: Growth inhibition of estrogen-sensitive human IGROV1 cells after 72 hrs by MTT assay; type: functional; conditions: IGROV-1, 72 h; procedure, shortened: as §1
[7] = Growth inhibition of non-estrogen-sensitive human RS4:11 cells after 72 hrs by MTT assay; type: functional; conditions: RS4-11, 72 h; procedure, shortened: as §1
HeLa [8] = assay: Growth inhibition of non-estrogen-sensitive human HeLa cells after 72 hrs by MTT assay; type: functional; procedure, shortened: as §1
HT-29 = assay: Growth inhibition of non-estrogen-sensitive human HT-29 cells after 72 hrs by MTT assay; type: functional; conditions: HT-29, 72 h; procedure, shortened: as §1
Aromatase [9] = molecular target: T1, Aromatase; assay: Inhibition of aromatase (unknown origin) using 7-methoxy-4-trifluoromethylcoumarin as substrate at 10 uM after 30 mins by fluorimetric analysis; conditions: 0.5 h
[10] = molecular target: T3, Cytochrome P450 11B1, mitochondrial (Homo sapiens, UniProt P15538); assay: Inhibition of human CYP11B1 using [1,2-3H]-11-deoxycorticosterone as substrate
T3 sequence (P15538 whole entry): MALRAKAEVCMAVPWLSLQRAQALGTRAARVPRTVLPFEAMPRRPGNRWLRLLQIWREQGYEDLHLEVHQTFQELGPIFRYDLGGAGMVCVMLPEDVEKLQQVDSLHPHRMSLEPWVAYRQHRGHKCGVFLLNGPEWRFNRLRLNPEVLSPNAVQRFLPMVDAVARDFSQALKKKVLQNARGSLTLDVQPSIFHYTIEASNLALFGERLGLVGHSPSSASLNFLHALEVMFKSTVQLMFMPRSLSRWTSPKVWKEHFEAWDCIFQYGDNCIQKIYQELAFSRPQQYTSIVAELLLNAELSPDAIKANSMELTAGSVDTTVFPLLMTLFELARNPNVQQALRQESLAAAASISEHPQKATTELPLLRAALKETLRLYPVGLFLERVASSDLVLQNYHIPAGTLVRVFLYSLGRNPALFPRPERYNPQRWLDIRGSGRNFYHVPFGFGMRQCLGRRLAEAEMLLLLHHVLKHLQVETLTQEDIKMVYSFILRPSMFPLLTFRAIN
Procedure, shortened: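 Hamster fibroblast V79MZh cells expressing human CYP11B1 were incubated with [1,2-3H]-11-deoxycorticosterone substrate and inhibitor at several concentrations. IC50 given as mean ± SEM of three independent experiments run in duplicate.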

Aromatase [11] = molecular target: T1, Aromatase; assay: Inhibition of CYP19 in human H295R cells using [1beta-3H(N)]-androst-4-ene-3,17-dione at 10 uM after 24 hrs by tritiated water release assay; type: cell-based
Procedure, shortened: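 Cells were then incubated 2 h with 0.5 µM [1β-3H(N)]-androst-4-ene-3,17-dione. Read-out is tritiated water release, expressed as % of untreated cells. Means ± SEM of two independent experiments, each in triplicate.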

Aromatase [12] = molecular target: T1, Aromatase; assay: Inhibition of aromatase in human H295R cells using [1beta-3H(N)]-androst-4-ene-3,17-dione as substrate assessed as residual activity at 1 uM after 24 hrs by tritiated water release assay
MCF7 [13] = assay: Cell cycle arrest in estrogen-sensitive human MCF7 cells assessed as decrease of accumulation at G1 and S phase at 6 to 50 uM after 24 hrs using propidium iodide staining by flow cytometry; type: functional, cell-based
HeLa [14] = assay: Cell cycle arrest in non-estrogen-sensitive human HeLa cells assessed as decrease of accumulation at G1 and S phase at 6 to 50 uM after 24 hrs using propidium iodide staining by flow cytometry; type: functional, cell-based
HeLa [15] = assay: Cell cycle arrest in non-estrogen-sensitive human HeLa cells assessed as increase of accumulation at G2/M phase at 6 to 50 uM after 24 hrs using propidium iodide staining by flow cytometry; type: functional, cell-based
Aromatase [16] = molecular target: T1, Aromatase; assay: Inhibition of aromatase in human H295R cells using [1beta-3H(N)]-androst-4-ene-3,17-dione as substrate assessed as residual activity at 10 uM after 24 hrs by tritiated water release assay
MCF7 [17] = assay: Cell cycle arrest in estrogen-sensitive human MCF7 cells assessed as increase of accumulation at G2/M phase at 6 to 50 uM after 24 hrs using propidium iodide staining by flow cytometry; type: functional, cell-based

SMILES	GI50 [1] [µM]	IC50 (Aromatase [3]) [µM]	GI50 (MCF7 [5]) [µM]	GI50 (HT-29) [µM]	inhibition (INH) (Aromatase [11])	other results
CCn1ccc2c3c(CO)cc(-c4ccccc4)nc3ccc21	13.4	> 10				inhibition at 10 µM (Aromatase [2]): 90%
CCn1ccc2c3nc(-c4ccccc4)cc(Cn4ccnc4)c3ccc21	31.2	0.0053	3.8	6.5		GI50 (Jurkat): 16.7 µM; IC50 [4]: 0.48 µM; GI50 (OVCAR-3): 17.5 µM; GI50 (NCI-H295R): 19 µM; Activity (Aromatase [6]): Active; GI50 (IGROV-1): 18.9 µM; GI50 [7]: 19.2 µM; GI50 (HeLa [8]): 19.5 µM; inhibition (INH) (Aromatase [9]): Active; IC50 [10]: 0.25 µM
COc1ccc(-c2cc(C(=O)O)c3ccc4[nH]ccc4c3n2)cc1		> 10			Not Active	activity at 1 µM (Aromatase [12]): 10.6%
CCOC(=O)c1cc(-c2ccccc2)nc2ccc3c(ccn3CC)c12		> 10			Not Active	
CCn1ccc2c3c(Cn4cncn4)cc(-c4ccccc4)nc3ccc21	5.5	0.0133	23	29.5		GI50 (Jurkat): 65.8 µM; Activity (MCF7 [13]): Active; Activity (HeLa [14]): Active; IC50 [4]: > 5 µM; GI50 (OVCAR-3): 13.6 µM; Activity (HeLa [15]): Active; activity at 10 µM (Aromatase [16]): 50.9%; GI50 (NCI-H295R): 75.3 µM; GI50 (IGROV-1): 54.3 µM; Activity (MCF7 [17]): Active; GI50 [7]: 2.7 µM; GI50 (HeLa [8]): 59.8 µM; IC50 [10]: 1.48 µM
CCn1ccc2c3c(C(=O)O)cc(-c4ccccc4)nc3ccc21		1.47			Not Active	
CCOC(=O)c1cc(-c2ccc(OC)cc2)nc2c1ccc1[nH]ccc12		> 10		1.9	Active	
CCn1ccc2c3nc(-c4ccccc4)cc(CO)c3ccc21		> 10			Not Active	
Cc1cc(CO)c2ccc3[nH]ccc3c2n1	16.2	4.15	5.7		Not Active	
